These results are taken from ChEMBL document CHEMBL1156247, “Synthesis and anti-HIV-1 integrase activity of modified dinucleotides” (Eur J Med Chem, 2009).

As usually defined, the IC50 is the concentration at which inhibition is half-maximal.

Each structure is given as a SMILES string. Activity calls are given as the source filed them. The rule behind the calls is not given here. Some results are limits rather than exact numbers.

Human immunodeficiency virus type 1 integrase, sequence (Q7ZJM1 whole entry): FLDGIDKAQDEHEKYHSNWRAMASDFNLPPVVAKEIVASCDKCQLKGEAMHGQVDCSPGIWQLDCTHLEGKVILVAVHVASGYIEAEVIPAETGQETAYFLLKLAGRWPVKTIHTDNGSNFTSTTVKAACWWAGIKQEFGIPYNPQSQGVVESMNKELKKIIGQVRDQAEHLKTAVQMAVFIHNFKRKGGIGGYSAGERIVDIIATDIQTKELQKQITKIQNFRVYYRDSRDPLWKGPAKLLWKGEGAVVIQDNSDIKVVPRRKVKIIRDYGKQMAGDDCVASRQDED
Human immunodeficiency virus type 1 integrase (Human immunodeficiency virus 1), sequence (Q7ZJM1 as listed by the source): as the sequence (Q7ZJM1 whole entry) above

The first test deals with Human immunodeficiency virus type 1 integrase (Human immunodeficiency virus 1) (UniProt Q7ZJM1). The test can be described thus: Inhibition of recombinant HIV1 integrase 3^-end processing and strand transfer activity at 300 uM to 300 nM after 1 hr by PAGE analysis. A digest of the protocol:
(§1)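 Recombinant HIV-1 integrase (100 nM) with 12.5 nM 21-mer double-stranded DNA substrate in 10 mM HEPES pH 7.2, 1 mM DTT, 7.5 mM MgCl₂, 1 hr at 37 °C. Compound was titrated from 300 nM upward; an EDTA (10 mM) lane and a no-drug lane were included. 3′-processed and strand-transfer products were resolved on denaturing 18% acrylamide/urea gels.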
Turning to `Nc1ccn([C@H]2C[C@H](OP(=O)(O)OC[C@H]3O[C@@H](n4cnc5c(N)ncnc54)C[C@@H]3OP(=O)(O)O)[C@@H](COP(=O)(O)OCCCCCCNC(=O)c3ccc4c(c3)C(=O)c3cc(C(=O)NCCCCCCO)ccc3C4=O)O2)c(=O)n1` (stereo in doubt; 29) [listing 1 of 2 here], the outcome was Active.

On to `Nc1ccn([C@H]2C[C@H](OP(=O)(O)OC[C@H]3O[C@@H](n4cnc5c(N)ncnc54)C[C@@H]3OP(=O)(O)O)[C@@H](COP(=O)(O)OCCCCCCNCc3ccc4c5cccc6cccc(c7cccc3c74)c65)O2)c(=O)n1`, for which the outcome was Active.

Consider `COc1ccc2nc3cc(Cl)ccc3c(NCCCCCCOP(=O)(O)OC[C@H]3O[C@@H](n4ccc(N)nc4=O)C[C@@H]3OP(=O)(O)OC[C@H]3O[C@@H](n4cnc5c(N)ncnc54)C[C@@H]3OP(=O)(O)O)c2c1`, for which the result was Active.

For the next test the target is unchanged. Kind of test: Ratio of D-d-5^ CpA3^ IC50 to compound IC50 for recombinant HIV1 integrase 3^-end processing and strand transfer activity.
For `NCCCCNP(=O)(OC[C@H]1O[C@@H](n2ccc(N)nc2=O)C[C@@H]1O)OC[C@H]1O[C@@H](n2cnc3c(N)ncnc32)C[C@@H]1O` (stereo not given in full), the Ratio IC50 was determined as 3.

As for `Nc1ccn([C@H]2C[C@H](OP(=O)(S)O[C@H]3C[C@H](n4cnc5c(N)ncnc54)O[C@@H]3CO)[C@@H](CO)O2)c(=O)n1` (stereo not given in full), the Ratio IC50 was 3.

Consider `NCCCCNP(=O)(O[C@H]1C[C@H](n2ccc(N)nc2=O)O[C@@H]1CO)O[C@H]1C[C@H](n2cnc3c(N)ncnc32)O[C@@H]1CO` (stereo not given in full), for which the Ratio IC50 was found to be 3.

As for `N=C(N)NCCCCNP(=O)(OC[C@H]1O[C@@H](n2ccc(N)nc2=O)C[C@@H]1O)OC[C@H]1O[C@@H](n2cnc3c(N)ncnc32)C[C@@H]1O` (stereo not given in full), the Ratio IC50 is 3.

Take `N=C(N)NCCCCNP(=O)(O[C@H]1C[C@H](n2ccc(N)nc2=O)O[C@@H]1CO)O[C@H]1C[C@H](n2cnc3c(N)ncnc32)O[C@@H]1CO` (stereo not given in full): the Ratio IC50 turned out to be 3.

The target of a further test is Human immunodeficiency virus type 1 integrase (Human immunodeficiency virus 1, UniProt Q7ZJM1). Kind of test: Inhibition of recombinant HIV1 integrase 3^-end processing and strand transfer activity after 1 hr. The procedure, abridged:
as §1
As to `N=C(N)NCCCCNP(=O)(OC[C@H]1O[C@@H](n2cnc3c(N)ncnc32)C[C@@H]1O)O[C@H]1C[C@H](n2ccc(N)nc2=O)O[C@@H]1CO` (stereo not given in full), the IC50 was not below 340 µM.

`NCCCCNP(=O)(OC[C@H]1O[C@@H](n2ccc(N)nc2=O)C[C@@H]1O)OC[C@H]1O[C@@H](n2cnc3c(N)ncnc32)C[C@@H]1O` (stereo not given in full): the IC50 was found to be 102 µM.

As to `Nc1ccn([C@H]2C[C@H](OP(=O)(O)O[C@H]3C[C@H](n4cnc5c(N)ncnc54)O[C@@H]3CO)[C@@H](CO)O2)c(=O)n1`, the IC50 was not below 340 µM.

With `NCCNc1ccn([C@H]2C[C@H](OP(=O)(O)OC[C@H]3O[C@@H](n4cnc5c(N)ncnc54)C[C@@H]3O)[C@@H](CO)O2)c(=O)n1`, the IC50 was more than 1000 µM.

Consider `Nc1ccn([C@H]2C[C@H](OP(=O)(S)O[C@H]3C[C@H](n4cnc5c(N)ncnc54)O[C@@H]3CO)[C@@H](CO)O2)c(=O)n1` (stereo not given in full), for which the IC50 was 110 µM.

Regarding `Nc1ccn([C@H]2C[C@H](OP(=O)(O)OC[C@H]3O[C@@H](n4cnc5c(N)ncnc54)C[C@@H]3OP(=O)(O)O)[C@@H](COP(=O)(O)OCCCCCCNC(=O)c3ccc4c(c3)C(=O)c3cc(C(=O)NCCCCCCO)ccc3C4=O)O2)c(=O)n1` (stereo in doubt; 29) [listing 2 of 2 here], the IC50 is 65.5 µM.

With `NCCCCNc1ccn([C@H]2C[C@H](OP(=O)(O)OC[C@H]3O[C@@H](n4cnc5c(N)ncnc54)C[C@@H]3O)[C@@H](CO)O2)c(=O)n1`, the IC50 was more than 1000 µM.

As for `Nc1ccn([C@@H]2C[C@@H](OP(=O)(O)OC[C@@H]3O[C@H](n4cnc5c(N)ncnc54)C[C@H]3O)[C@H](CO)O2)c(=O)n1` (single isomer, unassigned), the IC50 is not below 340 µM.

On to `Nc1ccn([C@H]2C[C@H](O)[C@@H](COP(=O)(S)OC[C@H]3O[C@@H](n4cnc5c(N)ncnc54)C[C@@H]3O)O2)c(=O)n1` (stereo not given in full), for which the IC50 was not below 340 µM.

Turning to `Nc1ccn([C@H]2C[C@H](OP(=O)(O)OC[C@H]3O[C@@H](n4cnc5c(N)ncnc54)C[C@@H]3OP(=O)(O)O)[C@@H](COP(=O)(O)OCCCCCCNCc3ccc4c5cccc6cccc(c7cccc3c74)c65)O2)c(=O)n1`, the IC50 amounted to 1.8 µM.

`NCCN(CCN)CCCSP(=O)(O)OC[C@H]1O[C@@H](n2ccc(N)nc2=O)C[C@@H]1OP(=O)(O)OC[C@H]1O[C@@H](n2cnc3c(N)ncnc32)C[C@@H]1OP(=O)(O)O`: the IC50 amounted to 786 µM.

Regarding `COc1ccc2nc3cc(Cl)ccc3c(NCCCCCCSP(=O)(O)O[C@H]3C[C@H](n4cnc5c(N)ncnc54)O[C@@H]3COP(=O)(O)O[C@H]3C[C@H](n4ccc(N)nc4=O)O[C@@H]3COP(=O)(O)O)c2c1`, the IC50 was more than 100 µM.

As to `Nc1ccn([C@@H]2C[C@@H](O)[C@H](COP(=O)(O)O[C@@H]3C[C@@H](n4cnc5c(N)ncnc54)O[C@H]3CO)O2)c(=O)n1`, the IC50 is not below 340 µM.

Turning to `Nc1ccn([C@H]2C[C@H](OP(=O)(O)OC[C@H]3O[C@@H](n4cnc5c(N)ncnc54)C[C@@H]3OP(=O)(O)NCCCCCCCCCCCCO)[C@@H](COP(=O)(O)O)O2)c(=O)n1`, the IC50 is more than 100 µM.

As for `COc1ccc2nc3cc(Cl)ccc3c(NCCCCCCOP(=O)(O)OC[C@H]3O[C@@H](n4ccc(N)nc4=O)C[C@@H]3OP(=O)(O)OC[C@H]3O[C@@H](n4cnc5c(N)ncnc54)C[C@@H]3OP(=O)(O)O)c2c1`, the IC50 amounted to 13.2 µM.

On to `N=C(N)NCCCCCNc1ccn([C@H]2C[C@H](OP(=O)(O)OC[C@H]3O[C@@H](n4cnc5c(N)ncnc54)C[C@@H]3O)[C@@H](CO)O2)c(=O)n1`, for which the IC50 is more than 340 µM.

In the case of `NCCCCNP(=O)(O[C@H]1C[C@H](n2ccc(N)nc2=O)O[C@@H]1CO)O[C@H]1C[C@H](n2cnc3c(N)ncnc32)O[C@@H]1CO` (stereo not given in full), the IC50 was found to be 100 µM.

For the compound `COc1ccc2nc3cc(Cl)ccc3c(NCCCCSP(=O)(O)O[C@H]3C[C@H](n4cnc5c(N)ncnc54)O[C@@H]3COP(=O)(O)O[C@H]3C[C@H](n4ccc(N)nc4=O)O[C@@H]3COP(=O)(O)O)c2c1`, the half-maximal inhibitory concentration (IC50) is more than 100 µM.

In the case of `COc1ccc2nc3cc(Cl)ccc3c(NCCC[N+](C)(C)CCCSP(=O)(O)OC[C@H]3O[C@@H](n4ccc(N)nc4=O)C[C@@H]3OP(=O)([O-])OC[C@H]3O[C@@H](n4cnc5c(N)ncnc54)C[C@@H]3OP(=O)(O)O)c2c1`, the IC50 is more than 100 µM.

`Nc1ccn([C@H]2C[C@H](OP(=O)(O)OC[C@H]3O[C@@H](n4cnc5c(N)ncnc54)C[C@@H]3OP(=O)(O)O)[C@@H](COP(=O)(O)OCCCCCCNC(=O)c3ccc4c(c3)C(=O)c3cc(C(=O)NCCCCCCO)ccc3C4=O)O2)c(=O)n1` (stereo in doubt; 28): the IC50 was 21 µM.

`NCCCCCCNP(=O)(O)O[C@H]1C[C@H](n2cnc3c(N)ncnc32)O[C@@H]1COP(=O)(O)O[C@H]1C[C@H](n2ccc(N)nc2=O)O[C@@H]1COP(=O)(O)O`: the IC50 was more than 100 µM.

In the case of `NCCCNc1ccn([C@H]2C[C@H](OP(=O)(O)OC[C@H]3O[C@@H](n4cnc5c(N)ncnc54)C[C@@H]3O)[C@@H](CO)O2)c(=O)n1`, the IC50 is more than 1000 µM.

As to `COc1ccc2nc3cc(Cl)ccc3c(NCCC[N+](C)(C)CCCSP(=O)(O)O[C@H]3C[C@H](n4cnc5c(N)ncnc54)O[C@@H]3COP(=O)([O-])O[C@H]3C[C@H](n4ccc(N)nc4=O)O[C@@H]3COP(=O)(O)O)c2c1`, the IC50 was more than 100 µM.

Take `Nc1ccn([C@H]2C[C@H](OP(=O)(O)OC[C@H]3O[C@@H](n4cnc5c(N)ncnc54)C[C@@H]3OP(=O)(O)NCCCO)[C@@H](COP(=O)(O)O)O2)c(=O)n1`: the half-maximal inhibitory concentration (IC50) was more than 100 µM.

For `NCCCCCNc1ccn([C@H]2C[C@H](OP(=O)(O)OC[C@H]3O[C@@H](n4cnc5c(N)ncnc54)C[C@@H]3O)[C@@H](CO)O2)c(=O)n1`, the half-maximal inhibitory concentration (IC50) was more than 340 µM.

In the case of `Nc1ccn([C@H]2C[C@H](OP(=O)(S)OC[C@H]3O[C@@H](n4cnc5c(N)ncnc54)C[C@@H]3O)[C@@H](CO)O2)c(=O)n1` (stereo not given in full), the IC50 is not below 340 µM.

Turning to `N=C(N)NCCCCNc1ccn([C@H]2C[C@H](OP(=O)(O)OC[C@H]3O[C@@H](n4cnc5c(N)ncnc54)C[C@@H]3O)[C@@H](CO)O2)c(=O)n1`, the IC50 is more than 340 µM.

On to `N=C(N)NCCCCNP(=O)(OC[C@H]1O[C@@H](n2ccc(N)nc2=O)C[C@@H]1O)OC[C@H]1O[C@@H](n2cnc3c(N)ncnc32)C[C@@H]1O` (stereo not given in full), for which the IC50 amounted to 100 µM.

For the compound `N=C(N)NCCCCNP(=O)(O[C@H]1C[C@H](n2ccc(N)nc2=O)O[C@@H]1CO)O[C@H]1C[C@H](n2cnc3c(N)ncnc32)O[C@@H]1CO` (stereo not given in full), the IC50 came to 100 µM.

Turning to `Nc1ccn([C@H]2C[C@H](O)[C@@H](COP(=O)(O)OC[C@H]3O[C@@H](n4cnc5c(N)ncnc54)C[C@@H]3O)O2)c(=O)n1`, the IC50 is not below 340 µM.

On to `Nc1ccn([C@H]2C[C@H](OP(=O)(O)OC[C@H]3O[C@@H](n4cnc5c(N)ncnc54)C[C@@H]3O)[C@@H](CO)O2)c(=O)n1`, for which the IC50 was determined as 340 µM.

With `N=C(N)NCCCCCCNc1ccn([C@H]2C[C@H](OP(=O)(O)OC[C@H]3O[C@@H](n4cnc5c(N)ncnc54)C[C@@H]3O)[C@@H](CO)O2)c(=O)n1`, the IC50 was more than 340 µM.

As for `Nc1ccn([C@H]2C[C@H](OP(=O)(O)OC[C@H]3O[C@@H](n4cnc5c(N)ncnc54)C[C@@H]3OP(=O)(O)O)[C@@H](COP(=O)(O)SCCCCCC(=O)Nc3cccc4c3C(=O)c3ccccc3C4=O)O2)c(=O)n1`, the IC50 is 13.9 µM.

For `NCCCCCCNc1ccn([C@H]2C[C@H](OP(=O)(O)OC[C@H]3O[C@@H](n4cnc5c(N)ncnc54)C[C@@H]3O)[C@@H](CO)O2)c(=O)n1`, the IC50 was more than 340 µM.

Turning to `NCCCCNP(=O)(OC[C@H]1O[C@@H](n2cnc3c(N)ncnc32)C[C@@H]1O)O[C@H]1C[C@H](n2ccc(N)nc2=O)O[C@@H]1CO` (stereo not given in full), the IC50 is not below 340 µM.

For the compound `Nc1ccn([C@H]2C[C@H](OP(=O)(O)OC[C@H]3O[C@@H](n4cnc5c(N)ncnc54)C[C@@H]3OP(=O)(O)O)[C@@H](COP(=O)(O)SCCCCCC(=O)Nc3ccc(N)c4c3C(=O)c3ccccc3C4=O)O2)c(=O)n1`, the IC50 is 13.4 µM.

Turning to `Nc1ccn([C@H]2C[C@H](OP(=O)(O)OC[C@H]3O[C@@H](n4cnc5c(N)ncnc54)C[C@@H]3OP(=O)(O)O)[C@@H](COP(=O)(O)O[C@H]3C[C@H](OCCCc4ccc5c6cccc7cccc(c8cccc4c85)c76)O[C@@H]3CO)O2)c(=O)n1`, the IC50 is 30 µM.
